From ChEMBL document CHEMBL1154928, “SAR and optimization of thiazole analogs as potent stearoyl-CoA desaturase inhibitors” (Bioorg Med Chem Lett, 2010)
pIC50: −log10 of the molar value. Calls of active or inactive are those of the source. The rule behind the calls is not given here.

How the values were obtained:
Acyl-CoA desaturase 1 = target: T1, Acyl-CoA desaturase 1 (Rattus norvegicus, UniProt P07308); test: Inhibition of SCD1 in Wistar rat liver microsome assessed as [3H]stearoyl-CoA to [3H]oleoyl-CoA conversion pretreated 1 hr before [3H]stearoyl-CoA addition measured after 60 mins by HPLC based scintillation assay; type: microsomes
T1 sequence (P07308 whole entry): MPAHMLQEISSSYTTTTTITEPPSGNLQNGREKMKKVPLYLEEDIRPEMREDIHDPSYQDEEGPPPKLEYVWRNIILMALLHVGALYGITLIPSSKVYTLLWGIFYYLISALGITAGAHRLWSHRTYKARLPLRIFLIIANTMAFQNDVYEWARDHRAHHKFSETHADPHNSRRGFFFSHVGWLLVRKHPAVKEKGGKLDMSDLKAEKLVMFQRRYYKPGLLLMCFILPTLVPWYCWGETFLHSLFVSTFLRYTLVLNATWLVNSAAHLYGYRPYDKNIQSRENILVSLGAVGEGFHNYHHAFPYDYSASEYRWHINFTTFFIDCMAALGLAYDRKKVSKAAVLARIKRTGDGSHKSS

Stearoyl-CoA desaturase = target: T2, Stearoyl-CoA desaturase (Homo sapiens, UniProt O00767); test: Inhibition of SCD1 in human HepG2 cells assessed as [14C]stearic acid to [14C]oleic acid conversion pretreated 15 mins before [14C]stearic acid addition measured after 4 hrs by HPLC based scintillation assay; type: cell-based
T2 sequence (O00767 whole entry): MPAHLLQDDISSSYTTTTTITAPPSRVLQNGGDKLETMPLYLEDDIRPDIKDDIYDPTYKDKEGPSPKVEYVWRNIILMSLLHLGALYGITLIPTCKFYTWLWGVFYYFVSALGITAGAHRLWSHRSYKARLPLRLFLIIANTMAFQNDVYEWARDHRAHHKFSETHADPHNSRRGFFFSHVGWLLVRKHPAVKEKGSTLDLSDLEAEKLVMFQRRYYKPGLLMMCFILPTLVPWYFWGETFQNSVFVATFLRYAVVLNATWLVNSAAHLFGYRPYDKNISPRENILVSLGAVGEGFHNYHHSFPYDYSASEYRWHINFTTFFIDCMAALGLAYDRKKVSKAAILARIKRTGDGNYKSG

Mus musculus [1] = test: Toxicity in C57BL/6 mouse assessed as progressive alopecia at 0.2 mg/kg, po dosed QD for 7 days; type: organism-based, C57BL6; parameters: dose 0.2 mg/kg, route oral; details: in vivo, 168 h
Mus musculus [2] = test: Inhibition of SCD in po dosed C57BL/6 mouse liver assessed as [14C]stearic acid to [14C]oleic acid conversion after 3 hrs by liver SCD activity index; type: functional; details: C57BL6, Liver
Procedure, shortened: (§1)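 In vivo SCD activity was measured in mice fed a high carbohydrate diet and dosed orally. At 3 h, [1-14C]-stearic acid tracer was given intravenously and its conversion to [1-14C]-oleic acid in liver lipids was followed. The SCD activity index is the 14C-oleic/14C-stearic acid ratio. Liver compound concentration was also measured, and the ED50 was derived from the dose-response.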

Mus musculus [3] = test: Toxicity in C57BL/6 mouse assessed as partial eye closure at 0.2 mg/kg, po dosed QD for 7 days; type: organism-based, C57BL6; parameters: dose 0.2 mg/kg, route oral; details: in vivo, 168 h
[4] = AUC (0 to 24 hrs) in C57BL/6 mouse at 10 mg/kg, po; type: ADME, organism-based, C57BL6; parameters: time < 24 hr, dose 10 mg/kg, route oral; details: plasma
[5] = Oral bioavailability in C57BL/6 mouse at 10 mg/kg; type: ADME, organism-based, C57BL6; details: in vivo
[6] = Ratio of drug level in adipose tissue to plasma in C57BL/6 mouse at 10 mg/kg, po after 6 hrs; type: ADME, organism-based, C57BL6; parameters: dose 10 mg/kg, route oral
Procedure, shortened: (§2)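 Tissue distribution was measured in C57BL6 mice 6 h after a single 10 mg/kg oral dose. Compound levels were determined in liver, adipose tissue and plasma, and tissue-to-plasma ratios were calculated.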

[7] = Biodistribution in C57BL/6 mouse skin at 10 mg/kg, po after 6 hrs; type: ADME, organism-based, C57BL6, Zone of skin; parameters: dose 10 mg/kg, route oral; details: read-out: Drug uptake
[8] = Ratio of drug level in liver to plasma in C57BL/6 mouse at 10 mg/kg, po after 6 hrs; type: ADME, organism-based, C57BL6; parameters: dose 10 mg/kg, route oral; procedure, shortened: as §2
[9] = Drug level in C57BL/6 mouse blood at 1 mg/ kg, po after 3 hrs; type: ADME, organism-based, C57BL6; parameters: dose 1 mg/ kg, route oral; details: read-out: Drug uptake
[10] = Plasma concentration in C57BL/6 mouse at 10 mg/kg, po after 6 hrs; type: ADME, organism-based, C57BL6; parameters: dose 10 mg/kg, route oral; procedure, shortened: as §2
Mus musculus [11] = test: Antiobesity activity in C57BL/6 mouse assessed as reduction in high fat diet-induced body weight gain at 0.2 mg/kg, po dosed QD for 4 weeks relative to control; type: functional, C57BL6; parameters: scale not given: the % may be the effect or the level left
Mus musculus [12] = test: Inhibition of SCD in C57BL/6 mouse liver assessed as [14C]stearic acid to [14C]oleic acid conversion at 0.1 mg/kg, po after 3 hrs by liver SCD activity index; type: functional, organism-based; parameters: dose 0.1 mg/kg; details: C57BL6; procedure, shortened: as §1
[13] = Drug level in C57BL/6 mouse blood at 0.3 mg/ kg, po after 3 hrs; type: ADME, organism-based, C57BL6; parameters: dose 0.3 mg/ kg, route oral; details: read-out: Drug uptake
[14] = Biodistribution in C57BL/6 mouse liver at 10 mg/kg, po after 6 hrs; type: ADME, organism-based, C57BL6; parameters: dose 10 mg/kg, route oral; details: read-out: Drug uptake; procedure, shortened: as §2
Mus musculus [15] = test: Antidiabetic activity in C57BL/6 mouse assessed as reduction in plasma glucose level at 0.2 mg/kg, po dosed QD for 4 weeks; type: functional, C57BL6; parameters: scale not given: the % may be the effect or the level left
[16] = Drug level in C57BL/6 mouse liver at 0.3 mg/ kg, po after 3 hrs; type: ADME, organism-based, C57BL6; parameters: dose 0.3 mg/ kg, route oral; details: read-out: Drug uptake; procedure, shortened: as §1
[17] = Drug level in C57BL/6 mouse blood at 0.1 mg/ kg, po after 3 hrs; type: ADME, organism-based, C57BL6; parameters: dose 0.1 mg/ kg, route oral; details: read-out: Drug uptake
[18] = Biodistribution in C57BL/6 mouse adipose tissue at 10 mg/kg, po after 6 hrs; type: ADME, organism-based, C57BL6; parameters: dose 10 mg/kg, route oral; details: read-out: Drug uptake; procedure, shortened: as §2
Mus musculus [19] = test: Inhibition of SCD in C57BL/6 mouse liver assessed as [14C]stearic acid to [14C]oleic acid conversion at 0.3 mg/kg, po after 3 hrs by liver SCD activity index; type: functional; details: C57BL6, Liver; procedure, shortened: as §1
[20] = Plasma concentration in C57BL/6 mouse at 0.3 mg/kg, po dosed QD for 3 days and measured on day 3; type: ADME, organism-based, C57BL6; parameters: dose 0.3 mg/kg, route oral
Procedure, shortened: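 C57BL6 mice on a high fat diet were dosed orally once daily for 3 days at 0.3 mg/kg. Plasma was sampled on day 3 at the terminal 24 h post-dose point.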

[21] = Drug level in C57BL/6 mouse liver at 0.1 mg/ kg, po after 3 hrs; type: ADME, organism-based, C57BL6; parameters: dose 0.1 mg/ kg, route oral; details: read-out: Drug uptake; procedure, shortened: as §1
Mus musculus [22] = test: Inhibition of SCD in C57BL/6 mouse liver assessed as [14C]stearic acid to [14C]oleic acid conversion at 1 mg/kg, po after 3 hrs by liver SCD activity index; type: functional; details: C57BL6, Liver; procedure, shortened: as §1
[23] = Drug level in C57BL/6 mouse liver at 1 mg/ kg, po after 3 hrs; type: ADME, organism-based, C57BL6; parameters: dose 1 mg/ kg, route oral; details: read-out: Drug uptake; procedure, shortened: as §1
Mus musculus [24] = test: Antidiabetic activity in C57BL/6 mouse assessed as reduction in insulin level at 0.2 mg/kg, po dosed QD for 4 weeks; type: functional, C57BL6; parameters: scale not given: the % may be the effect or the level left

## Cc1nnc(-c2cnc(N3CCC(Oc4ccccc4C(F)(F)F)CC3)s2)s1
Acyl-CoA desaturase 1
  pIC50: 6.12

## NC(=O)c1cnc(N2CCC(Sc3ccccc3C(F)(F)F)CC2)s1
Acyl-CoA desaturase 1
  pIC50: 8.40
Stearoyl-CoA desaturase
  pIC50: 7.62

## NC(=O)c1csc(N2CCC(Oc3ccccc3C(F)(F)F)CC2)n1
Acyl-CoA desaturase 1
  pIC50: 6.17
Stearoyl-CoA desaturase
  pIC50: 5.19

## NC(=O)Nc1cnc(N2CCC(Oc3ccccc3C(F)(F)F)CC2)s1
Acyl-CoA desaturase 1
  pIC50: 6.82

## FC(F)(F)c1ccccc1OC1CCN(c2ncc(-c3nnco3)s2)CC1
Acyl-CoA desaturase 1
  pIC50: 7.47
Stearoyl-CoA desaturase
  pIC50: 7.19

## NC(=O)c1cnc(N2CCN(C(=O)c3ccccc3C(F)(F)F)CC2)s1
Acyl-CoA desaturase 1
  pIC50: 6.97
Stearoyl-CoA desaturase
  pIC50: 6.60
Mus musculus [1]
  Activity: Toxic
Mus musculus [2]
  ED50: 3 mg/kg
Mus musculus [3]
  Activity: Toxic

## COC(=O)Nc1cnc(N2CCC(Oc3ccccc3C(F)(F)F)CC2)s1
Acyl-CoA desaturase 1
  pIC50: 6.12
Stearoyl-CoA desaturase
  pIC50: 6.11

## Cc1nc(-c2cnc(N3CCC(Oc4ccccc4C(F)(F)F)CC3)s2)no1
Acyl-CoA desaturase 1
  pIC50: 7.82
[4]
  AUC(0-t) at 24 h: 3.5 µM·h
[5]
  bioavailability: 24%
Stearoyl-CoA desaturase
  pIC50: 7.41

## FC(F)(F)c1ccccc1OC1CCN(c2ncc(-c3ncon3)s2)CC1
Acyl-CoA desaturase 1
  pIC50: 8.40
[4]
  AUC(0-t) at 24 h: 2.9 µM·h
[5]
  bioavailability: 33%
Stearoyl-CoA desaturase
  pIC50: 7.80

## NC(=O)c1nnc(N2CCC(Oc3ccccc3C(F)(F)F)CC2)s1
Acyl-CoA desaturase 1
  pIC50: 8.52
Stearoyl-CoA desaturase
  pIC50: 8.15

## NC(=O)c1nc(N2CCC(Oc3ccccc3C(F)(F)F)CC2)no1
Acyl-CoA desaturase 1
  pIC50: 5.79

## NC(=O)c1cnc(N2CC[C@@H](Oc3ccccc3C(F)(F)F)C2)s1
Acyl-CoA desaturase 1
  pIC50: < 4.70

## FC(F)(F)c1ccccc1OC1CCN(c2ncc(-c3ncco3)s2)CC1
Acyl-CoA desaturase 1
  pIC50: 7.85
Stearoyl-CoA desaturase
  pIC50: 7.26

## NC(=O)c1nnc(N2CCC(Oc3ccccc3C(F)(F)F)CC2)o1
Acyl-CoA desaturase 1
  pIC50: 7.08
Stearoyl-CoA desaturase
  pIC50: 6.70

## NC(=O)c1cnc(N2CCC(Oc3ccccc3C(F)(F)F)CC2)s1
Acyl-CoA desaturase 1
  pIC50: 8.52
Stearoyl-CoA desaturase
  pIC50: 8.00

## NS(=O)(=O)c1cnc(N2CCC(Oc3ccccc3C(F)(F)F)CC2)s1
Acyl-CoA desaturase 1
  pIC50: 7.39
Stearoyl-CoA desaturase
  pIC50: 5.99

## NC(=O)c1nnc(N2CCC(Oc3ccccc3C(F)(F)F)CC2)[nH]1
Acyl-CoA desaturase 1
  pIC50: 6.90
Stearoyl-CoA desaturase
  pIC50: 5.55

## NC(=O)c1cnc(N2CC[C@H](Oc3ccccc3C(F)(F)F)C2)s1
Acyl-CoA desaturase 1
  pIC50: 7.92
Stearoyl-CoA desaturase
  pIC50: 7.08

## O=C1CCCN1c1cnc(N2CCC(Oc3ccccc3C(F)(F)F)CC2)s1
Acyl-CoA desaturase 1
  pIC50: 6.79
Stearoyl-CoA desaturase
  pIC50: 6.76

## OCc1nc(-c2cnc(N3CCC(Oc4ccccc4C(F)(F)F)CC3)s2)no1
[6]
  Kp at 6 h: 8
[7]
  concentration at 6 h: 1800 nM
[8]
  Kp at 6 h: 6
[9]
  concentration at 3 h: 180 nM
[10]
  concentration at 6 h: 1100 nM
Mus musculus [11]
  Activity: 24%
Mus musculus [12]
  inhibition: inactive
[13]
  concentration at 3 h: < 25 nM
[14]
  concentration at 6 h: 6.7 µM
Acyl-CoA desaturase 1
  pIC50: 9.00
Mus musculus [15]
  Activity: 24%
[4]
  AUC(0-t) at 24 h: 16.8 µM·h
[16]
  concentration at 3 h: 1900 nM
[17]
  concentration at 3 h: < 25 nM
[18]
  concentration at 6 h: 8.9 µM
[5]
  bioavailability: 48%
Stearoyl-CoA desaturase
  pIC50: 9.00
Mus musculus [19]
  inhibition in vivo at 0.3 mg/kg: 45%
[20]
  concentration at 72 h: 180 nM
Mus musculus [1]
  Activity: Toxic
[21]
  concentration at 3 h: 600 nM
Mus musculus [22]
  inhibition in vivo at 1 mg/kg: 89%
[23]
  concentration at 3 h: 5.7 µM
Mus musculus [24]
  Activity: 4%
Mus musculus [2]
  ED50: 0.3 mg/kg
Mus musculus [3]
  Activity: Toxic

## NC(=O)c1cnc(N2CCN(Cc3ccccc3C(F)(F)F)CC2)s1
Acyl-CoA desaturase 1
  pIC50: 7.12
Stearoyl-CoA desaturase
  pIC50: 6.82

## NC(=O)c1cnc(N2CCN(S(=O)(=O)c3ccccc3C(F)(F)F)CC2)s1
Acyl-CoA desaturase 1
  pIC50: < 5.52

## NC(=O)c1cc(N2CCC(Oc3ccccc3C(F)(F)F)CC2)no1
Acyl-CoA desaturase 1
  pIC50: 8.10
Stearoyl-CoA desaturase
  pIC50: 7.85
